Activity calls are given as the source filed them. The rule behind the calls is not given here.

Assay [1] concerns Fusarium verticillioides. In words: Antifungal activity against Fusarium verticillioides NRRL 25457 at 200 ug/disk by disk diffusion method. It is filed as functional. (In general: A growth-free zone around the sample is the usual read-out of agar diffusion tests.)
Assay [2] concerns Staphylococcus aureus. In words: Antibacterial activity against Staphylococcus aureus ATCC 25923 at 200 ug/disk by disk diffusion method. In kind it is functional. The conditions noted are these: for zone of inhibition at 200 µg/disc: read-out: IZ. An outline of the steps:
(§1)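 Standard paper-disk diffusion assay. Test material was loaded at 200 μg/disk, and gentamicin sulfate was run as the standard at 50 μg/disk. The C. albicans assay used the same 200 μg/disk level. The read-out was the diameter of the zone of inhibition in mm.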

The test system of assay [3] is Candida albicans. In words: Antifungal activity against Candida albicans ATCC 14053 at 200 ug/disk by disk diffusion method. It is filed as functional, organism-based. In short, it runs like this:
as §1

Assay [4] deals with Bacillus subtilis. In words: Antibacterial activity against Bacillus subtilis ATCC 6051 at 200 ug/disk by disk diffusion method. In kind it is functional. The conditions noted are these: for zone of inhibition at 200 µg/disc: read-out: IZ. An outline of the steps:
as §1

For assay [5], the system named is Aspergillus flavus. In words: Antifungal activity against Aspergillus flavus NRRL 6541 at 200 ug/disk by disk diffusion method. In kind it is functional.
The subject of assay [6] is Bacillus subtilis. In words: Antibacterial activity against Bacillus subtilis ATCC 6051 at 50 ug/disk by disk diffusion method. In kind it is functional, organism-based. In short, it runs like this:
as §1

The subject of assay [7] is Staphylococcus aureus. In words: Antibacterial activity against Staphylococcus aureus ATCC 25923 at 50 ug/disk by disk diffusion method. It is filed as functional, organism-based. An outline of the steps:
as §1

Assay [8] deals with Fusarium verticillioides. In words: Antifungal activity against Fusarium verticillioides NRRL 25457 at 25 ug/disk by disk diffusion method. It is filed as functional, organism-based.
Assay [9] deals with Aspergillus flavus. In words: Antifungal activity against Aspergillus flavus NRRL 6541 at 25 ug/disk by disk diffusion method. It is filed as functional, organism-based.
In assay [10] the test system is Candida albicans. In words: Antifungal activity against Candida albicans ATCC 14053 at 25 ug/disk by disk diffusion method. It is filed as functional, organism-based.

As to `C=C1CC[C@H]2[C@](C)(CO)CCC[C@]2(C)[C@H]1C[C@@]12O[C@@H]1C(=O)[C@]1(CO)O[C@@H]1C2=O`, the zone of inhibition at 200 µg/disc in the assay with Fusarium verticillioides [1] (read-out: IZ) amounted to 20 mm; with Staphylococcus aureus [2] it was 32 mm; with Bacillus subtilis [4] it was 32 mm; with Aspergillus flavus [5] (read-out: IZ), 20 mm. The “inhibition zone (IZ)” value with Candida albicans [3] is “inactive”.
Take `C[C@@]1(CO)CCC[C@]2(C)[C@H]3C[C@@]45O[C@@H]4[C@H](O)[C@]4(CO)O[C@@H]4[C@]5(O)CC3=CC[C@@H]12`: the “inhibition zone (IZ)” value in the assay on Fusarium verticillioides [1], in the assay with Staphylococcus aureus [2], in the assay on Candida albicans [3], with Bacillus subtilis [4] and in the assay on Aspergillus flavus [5] was “inactive” throughout.
As for `C[C@@]1(CO)CCC[C@]2(C)[C@H]3C[C@@]45O[C@@H]4C(=O)[C@]4(CO)O[C@@H]4[C@]5(O)CC3=CC[C@@H]12` [HYMENOPSIN B], the “inhibition zone (IZ)” value in the assay with Fusarium verticillioides [1], in the assay with Candida albicans [3] and in the assay with Aspergillus flavus [5] was “inactive” in each case. For the same compound, the zone of inhibition at 200 µg/disc in the assay on Staphylococcus aureus [2] and with Bacillus subtilis [4] was 21 mm each time.
With GENTAMICIN SULFATE, the inhibition zone (IZ) in the assay with Bacillus subtilis [6] and in the assay with Staphylococcus aureus [7] was 25 mm throughout. In addition, the “inhibition zone (IZ)” value in the assay on Candida albicans [3] was “inactive”.
For the compound NYSTATIN, the “inhibition zone (IZ)” value in the assay with Fusarium verticillioides [8], in the assay with Aspergillus flavus [9] and with Candida albicans [10] was “Active” throughout.

The record behind these values is ChEMBL document CHEMBL1153752, “Hymenopsins A and B and a macrophorin analogue from a fungicolous Hymenopsis sp” (2010).
